In ChEMBL document CHEMBL3797115, “Design and synthesis of peptide conjugates of phosphoramide mustard as prodrugs activated by prostate-specific antigen” (Bioorg Med Chem, 2016):
Starred links: 1 amine or outer side, 2 acyl side, 3 side chain; linkers in the order of their positions; H or OH if unused. Non-standard residues stand in square brackets, D forms with d. Residues, ends and D or L forms follow the SMILES beside them. *: point of attachment. X1 = NP(=O)(OCc1c(F)c(F)c(N*)c(F)c1F)N(CCCl)CCCl; X3 = NP(=O)(OCc1c(F)cc(N*)cc1F)N(CCCl)CCCl; X2 = NP(=O)(OCc1ccc(N*)c(F)c1)N(CCCl)CCCl; X5 = NP(=O)(OCc1ccc(N*)cc1F)N(CCCl)CCCl; X4 = NP(=O)(OCc1ccc(N*)cc1)N(CCCl)CCCl; Glutaryl = O=C(CCCC(=O)[*:2])[*:1]; Hyp = O=C(O)[C@@H]1C[C@@H](O)CN1; Chg = N[C@H](C(=O)O)C1CCCCC1

Tests used:
[1] = Antiproliferative activity against human DU145 cells after 72 hrs by MTT assay; type: functional, cell-based; details: DU-145, 72 h
Procedure, shortened: (§1)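 LNCaP (PSA-producing) and DU145 (non-PSA) cells grown in RPMI 1640 with 10% FBS; 7500 LNCaP or 500 DU145 cells/well, grown 48 h. Medium then switched to serum-free RPMI with 2% TCM, no phenol red. Conjugates 0.01–100 µM for 72 h; medium alone as negative control. MTT 4 h at 37 °C, read at 570 nm; IC50 interpolated from percent of control growth.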

[2] = tested on: LNCaP; test: Antiproliferative activity against human LNCAP cells expressing prostate specific antigen after 72 hrs by MTT assay; type: functional, cell-based; procedure, shortened: as §1
[3] = target: T1, Prostate-specific antigen (Homo sapiens, UniProt P07288); test: Prodrug activation assessed as prostate specific antigen (unknown origin)-mediated drug metabolism in Tris/HCl buffer pH 8 at 100 uM measured as half life by HPLC analysis; type: ADME; details: pH 8, 100 µM
T1 sequence (P07288 whole entry): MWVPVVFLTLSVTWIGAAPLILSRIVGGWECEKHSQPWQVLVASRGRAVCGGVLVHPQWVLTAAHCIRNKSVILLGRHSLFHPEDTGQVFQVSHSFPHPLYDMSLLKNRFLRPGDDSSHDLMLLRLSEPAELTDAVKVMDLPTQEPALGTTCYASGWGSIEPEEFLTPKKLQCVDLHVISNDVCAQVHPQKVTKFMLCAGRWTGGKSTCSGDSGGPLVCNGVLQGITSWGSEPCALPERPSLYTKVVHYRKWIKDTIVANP
Procedure, shortened: (§2)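 Purified PSA with substrate at 1:100 enzyme/substrate molar ratio, 37 °C, Tris/HCl pH 8.0 with 10 mM CaCl2 and 0.1% Tween-20. Substrate stocks 10 mM in DMSO. Aliquots taken at intervals, quenched with 20% acetonitrile, frozen, then analysed by HPLC for substrate loss. Cleavage site after Gln confirmed by LC/MS.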

[4] = target: T1, Prostate-specific antigen; test: Prodrug activation assessed as prostate specific antigen (unknown origin)-mediated drug metabolism in Tris/HCl buffer pH 8 at 0.16 mM by HPLC analysis; type: ADME; details: pH 8, 160 µM, TDE = time-dependent effect; procedure, shortened: as §2
[5] = Half life in Tris buffer pH 8 at 100 uM by HPLC analysis; type: ADME
Procedure, shortened: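 Conjugate at 100 µM incubated at 37 °C in 50 mM Tris/HCl pH 8.0 with 10 mM CaCl2 and 0.1% Tween-20, without enzyme. Loss of conjugate followed over time by HPLC to give half-life.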

[6] = target: T1, Prostate-specific antigen; test: Prodrug activation assessed as prostate specific antigen (unknown origin)-mediated drug metabolism in Tris/HCl buffer at pH 8 measured after 2 hrs by HPLC analysis; type: ADME; details: pH 8, 2 h; procedure, shortened: as §2

`C[C@H](NC(=O)[C@@H]1C[C@@H](O)CN1C(=O)CCCC(=O)O)C(=O)N[C@@H](CO)C(=O)N[C@H](C(=O)N[C@@H](CCC(N)=O)C(=O)Nc1c(F)c(F)c(COP(N)(=O)N(CCCl)CCCl)c(F)c1F)C1CCCCC1` (some centres undefined) (Glutaryl-[Hyp]AS[Chg]Q-X1) showed an IC50 [1] of over 100 µM, an IC50 [2] of over 100 µM and a t1/2 [3] of 1.1 h. The Drug metabolism [4] was “tde” and the half-life at 100 µM [5] was 178 h.

`C[C@H](NC(=O)[C@@H]1C[C@@H](O)CN1C(=O)CCCC(=O)O)C(=O)N[C@@H](CO)C(=O)N[C@H](C(=O)N[C@@H](CCC(N)=O)C(=O)Nc1ccc(COP(N)(=O)N(CCCl)CCCl)cc1F)C1CCCCC1` (some centres undefined) (Glutaryl-[Hyp]AS[Chg]Q-X2) gave an IC50 [1] of over 100 µM, an IC50 [2] of 29 µM and a t1/2 [3] of 0.65 h. For the same molecule, the Drug metabolism [4] was “tde” and the half-life at 100 µM [5] was 465 h.

In the case of `C[C@H](NC(=O)[C@@H]1C[C@@H](O)CN1C(=O)CCCC(=O)O)C(=O)N[C@@H](CO)C(=O)N[C@H](C(=O)N[C@@H](CCC(N)=O)C(=O)Nc1cc(F)c(COP(N)(=O)N(CCCl)CCCl)c(F)c1)C1CCCCC1` (some centres undefined) (Glutaryl-[Hyp]AS[Chg]Q-X3), the IC50 [1] is reported as over 100 µM, the IC50 [2] is reported as 20 µM and the t1/2 [3] is reported as 1.7 h. For the same molecule, the Drug metabolism [4] was “tde” and the half-life at 100 µM [5] was 131 h.

Molecule `C[C@H](NC(=O)[C@@H]1C[C@@H](O)CN1C(=O)CCCC(=O)O)C(=O)N[C@@H](CO)C(=O)N[C@H](C(=O)N[C@@H](CCC(N)=O)C(=O)Nc1ccc(COP(N)(=O)N(CCCl)CCCl)cc1)C1CCCCC1` (some centres undefined) (Glutaryl-[Hyp]AS[Chg]Q-X4) has an IC50 [1] of 35 µM, an IC50 [2] of 11 µM and a t1/2 [3] of 2.1 h. For the same molecule, the Drug metabolism [4] was “tde” and the half-life at 100 µM [5] was 46 h.

`C[C@H](NC(=O)[C@@H]1C[C@@H](O)CN1C(=O)CCCC(=O)O)C(=O)N[C@@H](CO)C(=O)N[C@H](C(=O)N[C@@H](CCC(N)=O)C(=O)Nc1ccc(COP(N)(=O)N(CCCl)CCCl)c(F)c1)C1CCCCC1` (some centres undefined) (Glutaryl-[Hyp]AS[Chg]Q-X5) showed an IC50 [1] of over 100 µM, an IC50 [2] of 5.3 µM and a t1/2 [3] of 0.93 h. The Drug metabolism [4] was “tde” and the half-life at 100 µM [5] was 105 h.

Molecule `COc1cccc2c1C(=O)c1c(O)c3c(c(O)c1C2=O)C[C@](O)(C(=O)CO)C[C@H]3O[C@@H]1C[C@@H](NC(=O)[C@@H](CC(C)C)NC(=O)[C@@H](CO)NC(=O)[C@@H](CCC(N)=O)NC(=O)[C@H](NC(=O)[C@@H](CO)NC(=O)[C@@H](C)NC(=O)[C@@H]2C[C@@H](O)CN2C(=O)CCCC(=O)O)C2CCCCC2)[C@@H](O)[C@@H](C)O1` (stereo in doubt) has an IC50 [1] of over 100 µM, an IC50 [2] of 1.1 µM and a t1/2 [3] of 0.6 h. The Drug metabolism [6] was “metabolite_detected”.
